Data on four compounds can be found in ChEMBL document CHEMBL2086292, “Chalcogenopyrylium compounds as modulators of the ATP-binding cassette transporters P-glycoprotein (P-gp/ABCB1) and multidrug resistance protein 1 (MRP1/ABCC1)” (J Med Chem, 2012).

Molecules are shown by their SMILES.

The target in series [1] is T1, MRP1 (Multidrug resistance-associated protein 1) (Homo sapiens, UniProt P33527). In words: Inhibition of human MRP1-mediated uptake of [3H]E2-17betaG in HEK cell membrane vesicles at 1 uM by liquid scintillation counting relative to control. The class given is cell membranes, HEK293. The conditions noted are these: HEK cell membrane vesicles with human MRP1, probe [3H]E2-17betaG. A digest of the protocol:
(§1)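 Inside-out membrane vesicles from HEK cells stably transfected with human MRP1. Vesicle protein (2 μg) incubated in Tris-sucrose buffer pH 7.4 with 400 nM [3H]E2-17βG, 4 mM ATP or AMP and 10 mM MgCl2, 3 min at 37 °C, in duplicate; DMSO ≤1% final. Stopped by ice-cold dilution and rapid filtration, then scintillation counted. ATP-dependent uptake taken as ATP minus AMP values; inhibition reported as percent.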

Series [2] concerns the target T1, MRP1 (Multidrug resistance-associated protein 1). The series is described as follows: Inhibition of human MRP1 mediated uptake of [3H]E2-17betaG in HEK cell membrane vesicles at 30 uM by liquid scintillation counting relative to control. The class given is cell membranes, HEK293. Conditions: HEK cell membrane vesicles with human MRP1, probe [3H]E2-17betaG. A digest of the protocol: as §1

Another series concerns the target P-gp (ABCB1) (Homo sapiens, UniProt P08183). The series is described as follows: (§2) Induction of ATPase activity of human His10-tagged P-gp expressed in BHK cells assessed as inorganic phosphate release after 30 mins relative to control. Type of series: cell-based. Conditions: human His10-tagged P-gp expressed in BHK cells, read-out: FC. A digest of the protocol:
(§3)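 Human P-gp with C-terminal His10 tag, stably expressed in BHK cells, purified by Ni-chelate chromatography and mixed 1:1 with 10 mg/mL sheep brain phosphatidylethanolamine in TBS (10 mM Tris/HCl pH 7.4, 150 mM NaCl), then sonicated. Compound titrated, 30 min at 37 °C. Inorganic phosphate released from ATP measured. Vmax expressed as fold over basal activity; KM is the concentration giving half-maximal stimulation.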

Series [3] relates to MDCK-II. In words: Inhibition of P-gp expressed in MDCK2-MDR1 cells at 5 uM by calcein AM accumulation assay relative to LSN 335984. Type of series: cell-based. A digest of the protocol: (§4)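 MDCKII cells transfected with wild-type human MDR1, seeded at 40000 cells/well and used on day 4. Washed in DPBS with 10 mM HEPES pH 7.4, then compound in the same buffer 30 min at 37 °C. Replaced with compound plus 0.5 μg/mL calcein AM for a further 20 min. Fluorescence read at Ex 485/Em 530 nm. Signal expressed relative to 5 μM LSN 335984, taken as complete inhibition; vehicle 0.25% DMSO. IC50 from 1:1 serial dilutions by variable-slope sigmoidal fit.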

Series [4] relates to MDCK-II. The series is described as follows: Inhibition of P-gp expressed in MDCK2-MDR1 cells at 25 uM by calcein AM accumulation assay relative to LSN 335984. Type of series: cell-based. A digest of the protocol: as §4
The target in series [5] is T1, MRP1 (Multidrug resistance-associated protein 1). The series is described as follows: Inhibition of human MRP1-mediated uptake of [3H]E2-17betaG in HEK cell membrane vesicles at 10 uM by liquid scintillation counter. The class given is cell membranes, HEK293. The conditions noted are these: HEK cell membrane vesicles with human MRP1, probe [3H]E2-17betaG. A digest of the protocol: as §1

Series [6] in a line: Octanol-water partition coefficient, log P of the compound in PBS at pH 7.4 after 1 hr by shake flask method. Type of series: physicochemical. A digest of the protocol: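 Shake-flask method: saturated n-octanol solution shaken with an equal volume of PBS pH 7.4 for 3–5 min, then left to settle 1 h at 23 °C. Concentration in each layer measured spectrophotometrically.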
Series [7] in a line: Inhibition of P-gp expressed in MDCK2-MDR1 cells by calcein AM accumulation assay. Type of series: cell-based. The conditions noted are these: MDCK-II. A digest of the protocol:
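MDCKII cells transfected with wild-type human MDR1, seeded at 40000 cells/well and used on day 4. Washed in DPBS with 10 mM HEPES pH 7.4, then compound in the same buffer 30 min at 37 °C. Replaced with compound plus 0.5 μg/mL calcein AM for a further 20 min. IC50 from 1:1 serial dilutions by variable-slope sigmoidal fit.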

Series [8] is described as follows: Inhibition of P-gp mediated [3H]VIN efflux in MDCK2-MDR1 cells by scintillation counter. Type of series: cell-based. The conditions noted are these: MDCK-II. A digest of the protocol:
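MDCKII-MDR1 monolayers on Transwell filters, used on day 6. Rinsed in DPBSH, then preincubated 30 min at 37 °C with compound ([…]) in BSA/DPBSH. [3H]vinblastine (0.25 μCi/mL) plus compound added basolaterally and fresh compound solution added apically. Apical buffer replaced every 10 min; apical radioactivity counted by scintillation. IC50 fitted.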

Series [9] can be described thus: Normalized ratio of the compound assessed as ratio of PBA/AB in absence of LSN 335984 to ratio of PBA/AB in presence of LSN 335984 in MDCK2-MDR1 cells at 5 uM after 1 hr. The class given is ADME, cell-based, Canis lupus familiaris. Conditions: dog, mdck-mdr1, 1 h. A digest of the protocol:
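MDCKII-MDR1 cells seeded at 50000 cells/cm² on Transwell filters, used on day 6. Preincubated 30 min with 4.3 mg/mL BSA in DPBSH, with or without 5 μM LSN 335984. Compound (5 μM) added to the apical or basolateral donor chamber and incubated 1 h at 37 °C with nutation. Donor and receiver samples quantified by LC-MS/MS. AB and BA permeabilities calculated. Normalized ratio is the BA/AB ratio without inhibitor divided by the ratio with inhibitor.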

In series [10] the test system is P-glycoprotein (MDR1). The series is described as follows: P-glycoprotein-mediated transport in MDCK2-MDR1 cells assessed as permeability across apical to basolateral side at 5 uM after 1 hr. Conditions: dog, MDCK-MDR1.
Series [11] has as its system P-glycoprotein (MDR1). In words: P-glycoprotein-mediated transport in MDCK2-MDR1 cells assessed as permeability across basolateral to apical side at 5 uM after 1 hr. Conditions: dog, MDCK-MDR1.
Series [12] deals with T2, ATP-dependent translocase ABCB1 (Homo sapiens, UniProt P08183). Described as §2. The class given is cell-based. Conditions: bhk, 0.5 h. A digest of the protocol:
as §3

Series [13] concerns the target T1, MRP1 (Multidrug resistance-associated protein 1). In words: Inhibition of human MRP1 mediated uptake of [3H]E2-17betaG in HEK cell membrane vesicles at 5 uM by liquid scintillation counting relative to control. The conditions noted are these: HEK cell membrane vesicles with human MRP1, probe [3H]E2-17betaG. The class given is cell membranes, HEK293. A digest of the protocol:
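Inside-out vesicles from stably transfected HEK-MRP1 cells (2 μg protein) in Tris-sucrose buffer pH 7.4 with [³H]E₂17βG 400 nM, ATP or AMP 4 mM, MgCl₂ 10 mM, 3 min at 37 °C, compound at 5 μM; DMSO ≤1%; stopped by ice-cold dilution, rapid filtration, scintillation counting; ATP-dependent uptake = ATP minus AMP; duplicate wells.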

The target of series [14] is T2, ATP-dependent translocase ABCB1. The series is described as follows: Inhibition of VER-stimulated human His10-tagged P-gp ATPase activity expressed in BHK cells after 15 mins. Type of series: cell-based.

T1 sequence (P33527 whole entry): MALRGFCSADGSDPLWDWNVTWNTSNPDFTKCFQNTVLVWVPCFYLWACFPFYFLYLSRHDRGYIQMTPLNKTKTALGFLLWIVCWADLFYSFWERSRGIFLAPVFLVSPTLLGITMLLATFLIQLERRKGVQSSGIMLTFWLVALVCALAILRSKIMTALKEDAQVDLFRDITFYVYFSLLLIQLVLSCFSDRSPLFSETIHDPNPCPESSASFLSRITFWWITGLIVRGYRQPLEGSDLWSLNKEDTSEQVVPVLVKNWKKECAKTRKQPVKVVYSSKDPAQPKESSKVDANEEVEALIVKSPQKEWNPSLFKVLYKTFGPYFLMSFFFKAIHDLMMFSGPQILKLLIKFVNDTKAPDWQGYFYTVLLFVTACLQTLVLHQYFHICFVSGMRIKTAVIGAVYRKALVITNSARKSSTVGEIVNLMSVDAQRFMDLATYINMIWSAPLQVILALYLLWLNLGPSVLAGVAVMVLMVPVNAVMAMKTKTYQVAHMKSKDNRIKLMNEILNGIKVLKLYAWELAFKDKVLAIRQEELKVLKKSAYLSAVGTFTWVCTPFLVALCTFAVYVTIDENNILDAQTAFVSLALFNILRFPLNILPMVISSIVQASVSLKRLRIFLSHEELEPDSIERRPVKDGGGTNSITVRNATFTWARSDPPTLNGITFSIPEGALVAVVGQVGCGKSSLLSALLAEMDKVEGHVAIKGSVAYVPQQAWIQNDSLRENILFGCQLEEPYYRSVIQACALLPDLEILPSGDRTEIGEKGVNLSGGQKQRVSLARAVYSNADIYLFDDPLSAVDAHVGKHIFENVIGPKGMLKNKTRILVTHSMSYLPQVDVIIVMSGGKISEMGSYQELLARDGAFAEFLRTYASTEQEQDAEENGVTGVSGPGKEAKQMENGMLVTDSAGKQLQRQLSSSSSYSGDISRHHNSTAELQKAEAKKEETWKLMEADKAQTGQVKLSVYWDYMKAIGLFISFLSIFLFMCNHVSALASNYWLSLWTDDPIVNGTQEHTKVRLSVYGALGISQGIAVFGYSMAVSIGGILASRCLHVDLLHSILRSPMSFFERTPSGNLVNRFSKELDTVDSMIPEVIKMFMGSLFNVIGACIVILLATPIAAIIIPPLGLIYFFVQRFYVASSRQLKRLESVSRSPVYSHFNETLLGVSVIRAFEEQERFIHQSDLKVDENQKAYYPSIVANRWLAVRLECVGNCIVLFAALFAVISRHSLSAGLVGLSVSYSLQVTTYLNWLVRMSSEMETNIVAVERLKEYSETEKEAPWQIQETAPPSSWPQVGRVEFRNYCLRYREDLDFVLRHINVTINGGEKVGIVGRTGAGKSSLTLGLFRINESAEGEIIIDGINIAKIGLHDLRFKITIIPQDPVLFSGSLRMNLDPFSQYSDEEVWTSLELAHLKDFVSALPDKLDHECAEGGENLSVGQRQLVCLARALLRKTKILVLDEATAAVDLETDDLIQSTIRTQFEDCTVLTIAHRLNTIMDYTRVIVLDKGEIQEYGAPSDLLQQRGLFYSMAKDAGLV
T2 sequence (P08183 whole entry): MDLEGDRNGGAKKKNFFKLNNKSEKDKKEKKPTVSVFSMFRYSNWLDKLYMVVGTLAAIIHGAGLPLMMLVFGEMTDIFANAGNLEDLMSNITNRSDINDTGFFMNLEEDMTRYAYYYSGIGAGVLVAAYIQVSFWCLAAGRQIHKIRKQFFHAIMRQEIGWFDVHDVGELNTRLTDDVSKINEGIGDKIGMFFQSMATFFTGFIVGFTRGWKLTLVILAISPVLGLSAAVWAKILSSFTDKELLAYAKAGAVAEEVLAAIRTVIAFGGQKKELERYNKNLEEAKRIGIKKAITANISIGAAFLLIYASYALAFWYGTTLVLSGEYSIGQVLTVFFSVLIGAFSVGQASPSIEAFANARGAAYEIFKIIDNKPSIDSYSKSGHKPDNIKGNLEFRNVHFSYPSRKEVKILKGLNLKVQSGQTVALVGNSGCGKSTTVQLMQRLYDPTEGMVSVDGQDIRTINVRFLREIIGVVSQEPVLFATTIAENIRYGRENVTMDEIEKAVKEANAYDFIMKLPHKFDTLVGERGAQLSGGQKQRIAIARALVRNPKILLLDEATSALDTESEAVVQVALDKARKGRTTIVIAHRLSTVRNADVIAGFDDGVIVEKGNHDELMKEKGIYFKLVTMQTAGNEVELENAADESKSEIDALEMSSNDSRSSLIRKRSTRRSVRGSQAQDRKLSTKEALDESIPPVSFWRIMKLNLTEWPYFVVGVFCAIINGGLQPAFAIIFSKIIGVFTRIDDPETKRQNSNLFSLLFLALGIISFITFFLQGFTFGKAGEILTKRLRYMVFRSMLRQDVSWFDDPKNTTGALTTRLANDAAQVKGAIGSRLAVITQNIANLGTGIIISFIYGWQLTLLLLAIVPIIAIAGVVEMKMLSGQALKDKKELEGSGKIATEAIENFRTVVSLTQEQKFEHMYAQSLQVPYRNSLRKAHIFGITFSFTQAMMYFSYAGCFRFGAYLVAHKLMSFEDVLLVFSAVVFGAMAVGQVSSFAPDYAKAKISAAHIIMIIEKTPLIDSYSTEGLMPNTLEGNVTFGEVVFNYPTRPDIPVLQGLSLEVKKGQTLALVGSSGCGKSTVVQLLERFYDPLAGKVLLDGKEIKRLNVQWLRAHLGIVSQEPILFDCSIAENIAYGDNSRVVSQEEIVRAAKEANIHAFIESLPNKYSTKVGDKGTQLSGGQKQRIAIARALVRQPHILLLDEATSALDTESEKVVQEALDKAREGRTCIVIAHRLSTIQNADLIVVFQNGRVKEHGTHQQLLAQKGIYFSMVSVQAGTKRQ
P-gp (ABCB1), sequence (P08183 whole entry): as above

With `CN(C)c1ccc(-c2cc(-c3ccc(C(=S)N4CCCCC4)s3)cc(C(C)(C)C)[s+]2)cc1.[Cl-]`, 1 µM produced 36% inhibition in series [1]. In addition, the inhibition (commonly the percentage by which the read-out fell short of the control) at 30 µM in series [2] was found to be 93%. The fold induction at 0.5 h on P-gp (ABCB1) worked out at 5.2. The inhibition in the series on MDCK-II [3] was 31%; with MDCK-II [4], 74%. In [5], 10 µM produced 93% inhibition. The logD (in general, lipophilicity at a set pH, counting ionised and neutral species) at 1 h in series [6] came to 2.1. Besides, the IC50 (commonly the point on the concentration scale where inhibition reaches its midpoint) in series [7] is 38 µM; in [8], 11.5 µM. The Ratio in [9] is 705. Further, the Papp A-B at 1 h, 5 µM in the series on P-glycoprotein (MDR1) [10] worked out at 0.3 nm/s. Besides, the Papp B-A at 1 h, 5 µM with P-glycoprotein (MDR1) [11] worked out at 320 nm/s.

As for `CC(C)(C)c1cc(-c2ccc(C(=S)N3CCCCC3)s2)cc(C(C)(C)C)[s+]1.F[P-](F)(F)(F)(F)F`, in series [2], the inhibition at 30 µM came to 71%. Besides, the “fold change (FC)” value in [12] came out at 4.4.

In the case of `CC(C)(C)c1cc(-c2ccc(C(=O)O)s2)cc(C(C)(C)C)[te+]1`, the inhibition at 5 µM in series [13] turned out to be 24%. Besides, the fold induction at 0.5 h on P-gp (ABCB1) was below 1.4. Moreover, in series [14], the IC50 was 162 µM.

In series [13], `CC(C)(C)c1cc(-c2ccc(C(=O)O)s2)cc(C(C)(C)C)[se+]1` registered an inhibition at 5 µM of 15%. The fold induction at 0.5 h on P-gp (ABCB1) was below 1.4. This compound also displayed an IC50 in series [14] of 111 µM.
